Measurements taken from ChEMBL document CHEMBL1125361, “Effect of modification of the basic residues of dynorphin A-(1-13) amide on kappa opioid receptor selectivity and opioid activity” (J Med Chem, 1992).

What was measured:
Cavia porcellus = species: Cavia porcellus; assay: Potency was evaluated in guinea pig ileum relative to Dynorphin A.; type: functional
In short: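 Isolated guinea pig ileum; agonist dose–response curves were determined. In the experiments using norbinaltorphimine, the antagonist was added to the tissue bath 10 min before the agonist dose–response curve was run.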

[1] = biological target: Kappa-type opioid receptor (Cavia porcellus, UniProt P41144); assay: Inhibition of [3H]- bremazocine to opioid receptor kappa of guinea pig […] membranes was determined
Chain of Kappa-type opioid receptor (P41144 whole entry): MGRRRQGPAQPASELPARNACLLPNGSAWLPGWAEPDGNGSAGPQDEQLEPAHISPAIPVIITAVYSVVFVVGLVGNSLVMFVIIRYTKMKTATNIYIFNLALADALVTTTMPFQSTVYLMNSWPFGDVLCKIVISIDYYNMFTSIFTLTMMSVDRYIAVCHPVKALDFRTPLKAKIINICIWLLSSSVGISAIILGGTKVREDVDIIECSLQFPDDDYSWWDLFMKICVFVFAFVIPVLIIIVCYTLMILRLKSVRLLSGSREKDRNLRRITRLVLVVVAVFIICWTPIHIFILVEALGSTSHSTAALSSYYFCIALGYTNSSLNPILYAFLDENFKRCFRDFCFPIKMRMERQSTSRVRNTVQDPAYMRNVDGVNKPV
In short: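 Guinea pig cerebellar membranes labelled with [3H]bremazocine at 4 °C with bestatin and 100 nM DAMGO present. Nonspecific binding defined with 1 μM Dyn A-(1-13)NH2. Ki from Cheng-Prusoff using KD 0.0549 nM for [3H]bremazocine.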

Mu-type opioid receptor = Mu-type opioid receptor (Rattus norvegicus, UniProt P33535); assay: Inhibition of [3H]DAMGO to opioid receptor mu of rat fore brain membranes was determined; type: cell membranes, Membrane
Chain of Mu-type opioid receptor (P33535 whole entry): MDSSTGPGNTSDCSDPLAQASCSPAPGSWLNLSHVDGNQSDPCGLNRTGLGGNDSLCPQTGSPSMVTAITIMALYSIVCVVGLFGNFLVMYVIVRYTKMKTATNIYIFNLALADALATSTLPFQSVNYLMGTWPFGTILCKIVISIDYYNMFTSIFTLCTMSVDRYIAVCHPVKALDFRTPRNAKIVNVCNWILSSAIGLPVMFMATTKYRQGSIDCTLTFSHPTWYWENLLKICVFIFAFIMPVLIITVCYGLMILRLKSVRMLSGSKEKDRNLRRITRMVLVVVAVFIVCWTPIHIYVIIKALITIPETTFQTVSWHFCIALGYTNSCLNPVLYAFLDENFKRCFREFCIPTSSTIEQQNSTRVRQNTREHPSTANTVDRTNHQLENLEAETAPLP
In short: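 Rat forebrain membranes with [3H]DAMGO at 4 °C in presence of peptidase inhibitors. Nonspecific binding defined by 10 μM levorphanol. Ki derived via Cheng-Prusoff, KD 0.314 nM.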

[2] = biological target: Opioid receptor (mu and kappa) (Cavia porcellus, UniProt P41144+P97266); assay: Opioid receptor activity in guinea pig ileum; type: functional, tissue-based
In short: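 Isolated guinea pig ileum in tissue bath, agonist dose-response curves. When norbinaltorphimine was used, the antagonist was added 10 min before the agonist dose-response determination.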

[3] = biological target: Delta-type opioid receptor (Rattus norvegicus, UniProt P33533); assay: Inhibition of [3H]DPDPE to opioid receptor delta of rat fore brain membranes was determined; type: cell membranes, Membrane
Chain of Delta-type opioid receptor (P33533 whole entry): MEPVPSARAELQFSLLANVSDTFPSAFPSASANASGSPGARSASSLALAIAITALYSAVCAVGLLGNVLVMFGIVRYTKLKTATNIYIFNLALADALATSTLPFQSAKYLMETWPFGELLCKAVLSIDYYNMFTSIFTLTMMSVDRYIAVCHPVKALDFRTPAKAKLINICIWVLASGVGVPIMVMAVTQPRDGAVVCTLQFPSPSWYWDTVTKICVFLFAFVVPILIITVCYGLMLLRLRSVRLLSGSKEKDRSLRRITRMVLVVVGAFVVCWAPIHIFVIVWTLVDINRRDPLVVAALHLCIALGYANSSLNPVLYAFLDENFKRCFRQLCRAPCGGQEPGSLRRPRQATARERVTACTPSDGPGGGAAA
In short: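 [3H]DPDPE displacement from rat forebrain membranes at 4 °C, peptidase inhibitors included. Nonspecific binding taken with 10 μM unlabeled DPDPE. Cheng-Prusoff Ki using KD 7.63 nM.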

Compound | Relative potency (Cavia porcellus) | Ki [1] | Ki (Mu-type opioid receptor) | IC50 [2] | Ki [3]
CC[C@H](C)[C@H](NC(=O)[C@H](CCCN=C(N)N)NC(=O)[C@H](CCCN=C(N)N)NC(=O)[C@H](CC(C)C)NC(=O)[C@H](Cc1ccccc1)NC(=O)CNC(=O)CNC(=O)[C@@H](N)Cc1ccc(O)cc1)C(=O)N[C@@H](CCCN=C(N)N)C(=O)N1CCC[C@H]1C(=O)N[C@@H](CCCCN)C(=O)N[C@@H](CC(C)C)C(=O)N[C@@H](CCCCNC(C)=O)C(N)=O | 126% | 0.15 nM | 0.061 nM | 0.19 nM | 4.6 nM
CC[C@H](C)[C@H](NC(=O)[C@H](CCCN=C(N)N)NC(=O)[C@H](CCCN=C(N)N)NC(=O)[C@H](CC(C)C)NC(=O)[C@H](Cc1ccccc1)NC(=O)CNC(=O)CNC(=O)[C@@H](N)Cc1ccc(O)cc1)C(=O)N[C@@H](CCCN=C(N)N)C(=O)N1CCC[C@H]1C(=O)N[C@@H](CCCCN)C(=O)N[C@@H](CC(C)C)C(=O)N[C@@H](CCCCN)C(N)=O | 100% | 0.023 nM | 0.4 nM | 0.24 nM | 1.9 nM
CC[C@H](C)[C@H](NC(=O)[C@H](CCCN=C(N)N)NC(=O)[C@H](CCCN=C(N)N)NC(=O)[C@H](CC(C)C)NC(=O)[C@H](Cc1ccccc1)NC(=O)CNC(=O)CNC(=O)[C@@H](N)Cc1ccc(O)cc1)C(=O)N[C@@H](CCCN=C(N)N)C(=O)N1CCC[C@H]1C(=O)N[C@@H](CCCCNC(C)=O)C(=O)N[C@@H](CC(C)C)C(=O)N[C@@H](CCCCN)C(N)=O | 148% | 0.053 nM | 0.03 nM | 0.16 nM | 0.45 nM
CC[C@H](C)[C@H](NC(=O)[C@H](CCCN=C(N)N)NC(=O)[C@H](CCCN=C(N)N)NC(=O)[C@H](CC(C)C)NC(=O)[C@H](Cc1ccccc1)NC(=O)CNC(=O)CNC(=O)[C@@H](N)Cc1ccc(O)cc1)C(=O)N[C@@H](CCCCNC(C)=O)C(=O)N1CCC[C@H]1C(=O)N[C@@H](CCCCN)C(=O)N[C@@H](CC(C)C)C(=O)N[C@@H](CCCCN)C(N)=O | 91% | 0.0042 nM | 0.043 nM | 0.26 nM | 1.3 nM
H-YGGFLK(Ac)RIRPKLK-NH2 | 37% | 0.024 nM | 0.018 nM | 0.64 nM | 0.42 nM
H-YGGFLKRIRPKLK-NH2 [listing 1 of 2 here] | 94% | – | – | 0.25 nM | –
H-YGGFLKRIRPKLK-NH2 [listing 2 of 2 here] | – | 0.02 nM | 0.075 nM | – | 5.9 nM
H-YGGFLRK(Ac)IRPKLK-NH2 | 69% | 0.14 nM | 0.18 nM | 0.34 nM | 1.1 nM
H-YGGFLRKIRPKLK-NH2 [listing 1 of 2 here] | 122% | – | – | 0.19 nM | –
H-YGGFLRKIRPKLK-NH2 [listing 2 of 2 here] | – | 0.021 nM | 0.055 nM | – | 1.6 nM
H-YGGFLRRIKPKLK-NH2 [listing 1 of 2 here] | 89% | – | – | 0.27 nM | –
H-YGGFLRRIKPKLK-NH2 [listing 2 of 2 here] | – | 0.0067 nM | 0.046 nM | – | 1.9 nM
